Screening results from PubChem.
Rows were chosen to be rich in hits. Some 3% of all compounds tested hit in one or more screens of this group.
Exocytosis inh – blocks lytic granule exocytosis; TALL-104 LAMP-1 surface exposure, flow cytometry; cells stimulated with thapsigargin and PMA; inhibition, % at 10 µM; 0.66% of 360,000 active; AID 651702;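 active = inhibition above about 55%, limit read from the data; inconclusive = no clear call, values can overlap the other calls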
beta cell repl – induces beta-cell replication in MIN6 cells; MIN6 cells proliferation, ATPlite luminescence, 48 h; cells starved in 0.2% serum; 100% = growth in 10% serum; proliferation, % at 10 µM; 0.29% of 330,000 active; AID 2380;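 active = compounds whose signal lies at least 3.5 SD above the mean of all wells on their plate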;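 also: 0% = DMSO-treated cells in low-serum medium and 100% = 10% serum control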
UBC13 polyUb – blocks human UBC13 polyubiquitin chain formation | P61088 | TR-FRET | inhibition, % at 20 µM | 0.47% of 330,000 active | AID 485273; in the data active = inhibition above about 45%, passing the limit was not always enough; inconclusive = no clear call, values can overlap the other calls
Target sequence (P61088 whole entry, looked up): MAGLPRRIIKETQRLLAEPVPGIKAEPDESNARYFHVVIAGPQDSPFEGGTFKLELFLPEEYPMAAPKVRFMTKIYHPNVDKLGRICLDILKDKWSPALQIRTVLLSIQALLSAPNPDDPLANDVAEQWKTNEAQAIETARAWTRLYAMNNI
Apaf-1 inh – human Apaf-1 inhibition | O14727 | reconstituted apoptosome caspase-3 activity, DEVD-Rh110 fluorescence | inhibition, % at 20 µM | 0.71% of 330,000 active; active = inhibition of at least 40% at 20 µM;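 also: plate controls were DMSO wells for no effect and DEVD-CHO caspase inhibitor wells for full effect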
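Assay system – apoptosome proteins · Medium – Hepes buffer, pH 7.5 · Also added – cytochrome c with DEVD-Rh110 · Timing – 30 min compound preincubation, 50 min activation, room temperature · Detection – Rh110 fluorescence, excitation 480 nm, emission 540 nm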
MPTP inh – blocks calcium-induced mitochondrial swelling; isolated mouse mitochondria, Ca2+ swelling absorbance, 30 min; 1.4% of 360,000 active; inhibition, % at 10 µM;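 active = inhibition of 50% or more, scaled per plate between neutral and stimulator controls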;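 also: 0% = DMSO wells given calcium and 100% = 1 mM EGTA wells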
hiPSC survival – increases survival of single human iPS cells | 0.044% of 360,000 active | survival enhancement, % at 20 µM | hiPSC single-cell survival, ATPlite luminescence; 100% = ROCK inhibitor wells, 0% = DMSO; in the data active = survival enhancement above about 18%;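 also: cells exposed to compounds for 16 hours before the ATP read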
MPTP counter – membrane potential counter-screen of mitochondrial pore inhibitors; 78% of 5,000 active; AID 624504; isolated mitochondria, Rhodamine 123 fluorescence; inhibition, % at 10 µM; shares compounds with MPTP inh; in the data active = inhibition above about 22%;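 also: 0% = DMSO vehicle and 100% = positive control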
The depositor's hits bear a star; u = inconclusive; x = no result shown.

SMILES	Exocytosis inh	beta cell repl	UBC13 polyUb	Apaf-1 inh	MPTP inh	hiPSC survival	MPTP counter
O=[N+]([O-])c1ccc(NC(=S)NCCc2ccccc2)cc1	1	-6	5	-1	87*	-1	88*
Cn1nnnc1SCCNCc1cc(Cl)ccc1OCc1ccccc1	2	0	0	15	83*	-1	31*
CCC1=NN(C(=O)Cc2ccc(OC)cc2)C(O)(C(F)(F)F)C1 (stereo not drawn)	1	-1	0	-4	-1	1	x
COc1ccc(NC(=O)C23CC4CC(C2)CC(c2ccc(C)cc2)(C4)C3)cc1	2	0	5	18	60*	0	21*
Cc1cc(C)c(S(=O)(=O)NCc2ccncc2)c(C)c1	0	-6	0	-2	87*	3	72*
COC(=O)c1sccc1NC(=O)Nc1ccc(C)c(C)c1	1	-3	-2	18	-1	0	x
N#C/C(=C(/O)COC(=O)c1ccccc1O)c1nc2ccccc2s1	2	-5	-14	5	100*	7	94*
Nc1nc(Cl)cc(N2CCC(c3cc(-c4ccc(Cl)cc4)n[nH]3)CC2)n1	30	-6	40	19	98*	0	90*
S=C(NCc1ccc(Cl)cc1)Nc1ccccc1	0	-4	10	-7	65*	-1	93*
CCNc1c(NC(=O)C2CCC(C)CC2)c(=O)oc2ccccc12 (stereo not drawn)	-9	-3	-5	-2	0	0	x
Cc1nn(-c2cccc(Cl)c2)c2nc(C(F)(F)F)[nH]c(=O)c12	-6	-3	8	9	98*	1	53*
O=C(NC1CC1)c1ccccc1	-5	x	x	x	0	0	x
NS(=O)(=O)c1ccc(N2N=C(c3ccccc3)CC2c2ccccc2Br)cc1 (stereo not drawn)	-1	x	x	32	1	-2	x
CC1CCCN(CCCNC(=O)C2CCN(S(=O)(=O)N3CCC4(CC3)OCCO4)CC2)C1 (stereo not drawn)	-3	0	-1	3	0	1	x
O=[N+]([O-])c1cc([N+](=O)[O-])c2cc(-c3cccnc3)[nH]c2c1	4	-2	-15	-13	52*	0	56*
Cc1ccc(NC(=O)c2c(C(F)(F)F)nn(C)c2SCc2cccc(C(F)(F)F)c2)cc1C	7	-6	-10	25	68*	1	83*
Cc1ccc(NS(=O)(=O)c2ccc(C3CCCCC3)cc2)cc1	-1	-6	-8	4	73*	0	78*
O=C(N/N=C/c1cccc(C(F)(F)F)c1)c1ccccc1O	0	-2	-4	-3	65*	0	55*
COC(=O)C1(C(=O)OC)C[C@H](c2ccc(OC)cc2)N(Cc2ccccc2OC)[C@@H]1c1ccc(OC)cc1	-7	x	x	x	2	x	x
Cc1ccc(Cn2nnc3c(=O)[nH]c(C4CCN(S(=O)(=O)c5ccc(C)cc5)CC4)nc32)cc1	-1	-6	18	20	-3	1	x
CCCCCCC#Cc1cncc(C(=O)NNC(=O)Nc2cc(Cl)cc(Cl)c2)c1	0	-3	-17	-3	55*	1	55*
CCNc1nc(NC(C)C)nc(-c2ccncc2)n1	0	x	x	x	1	0	x
OCCCCCNc1ncnc2ccccc12	-3	-3	3	5	2	0	x
CCc1ccc(NC(=O)c2ccc(F)c(S(=O)(=O)NCC3COc4ccccc4O3)c2)cc1 (stereo not drawn)	6	-5	-11	10	84*	-1	78*
CCCc1cc(=O)oc2cc(C)cc(OC(=O)c3ccco3)c12	-4	-3	16	-2	84*	-2	88*
Cc1ccc(S(=O)(=O)N2CCOCC2)cc1C(=O)NC1=NCCS1	-17	1	8	-9	0	0	x
O=C(Nc1ccc(Cl)cc1)Nc1cc(S(=O)(=O)N2CCOCC2)ccc1N1CCCC1	4	-1	-5	13	71*	-2	73*
C=CCNc1ncnc2c1[nH]c1ccc(Cl)cc12	-2	-5	22	1	89*	-1	94*
Cc1ccc2nc(-c3ccc(NC(=O)CN4C(=O)c5ccccc5C4=O)cc3)sc2c1	-1	0	-9	1	8	-2	x
COC(=O)C1CCN(Cc2ccc(OCCCN3CCN(c4ccc([N+](=O)[O-])cc4)CC3)cc2)CC1	14	-4	8	-4	96*	1	82*
